According to ChEMBL document CHEMBL2311436, “Synthesis of acylated glycoconjugates as templates to investigate in vitro biopharmaceutical properties” (Bioorg Med Chem Lett, 2013):

Experiments:
Plasma = test: (§1) Degradation half life in human plasma; type: ADME, cell-free
How it was run: (§2)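 Compounds were incubated in human plasma at 37 °C, and ester hydrolysis was followed by mass spectrometry. Tri-, di- and mono-acylated intermediates and the fully deacylated product were tracked by their characteristic molecular weights.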

Albumin = Albumin (Homo sapiens, UniProt P02768); test: Binding affinity to human serum albumin by chromatographic HSA binding assay; type: ADME; conditions: isolated protein
How it was run: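 Protein binding was estimated from retention time on an immobilized human serum albumin (HSA) HPLC column, correlated against standard compounds with known protein binding values. This was used in place of equilibrium dialysis or ultrafiltration because the esters may deacylate under those conditions.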

Liver microsomes [1] = test: In vitro intrinsic clearance in human liver microsomes assessed per milligram of protein in presence of NADPH; type: ADME, Microsome
How it was run: (§3)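 Compounds were incubated with human liver microsomes, and mass spectrometry monitored parent loss and the appearance of mono-, di- and tri-acylated and fully deacylated hydrolysis products.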

Liver microsomes [2] = test: In vitro intrinsic clearance in human liver microsomes assessed per milligram; type: ADME, Microsome; how it was run: as §3
[3] = as §1; type: ADME, cell-free; how it was run: as §2

Albumin, sequence (P02768 whole entry): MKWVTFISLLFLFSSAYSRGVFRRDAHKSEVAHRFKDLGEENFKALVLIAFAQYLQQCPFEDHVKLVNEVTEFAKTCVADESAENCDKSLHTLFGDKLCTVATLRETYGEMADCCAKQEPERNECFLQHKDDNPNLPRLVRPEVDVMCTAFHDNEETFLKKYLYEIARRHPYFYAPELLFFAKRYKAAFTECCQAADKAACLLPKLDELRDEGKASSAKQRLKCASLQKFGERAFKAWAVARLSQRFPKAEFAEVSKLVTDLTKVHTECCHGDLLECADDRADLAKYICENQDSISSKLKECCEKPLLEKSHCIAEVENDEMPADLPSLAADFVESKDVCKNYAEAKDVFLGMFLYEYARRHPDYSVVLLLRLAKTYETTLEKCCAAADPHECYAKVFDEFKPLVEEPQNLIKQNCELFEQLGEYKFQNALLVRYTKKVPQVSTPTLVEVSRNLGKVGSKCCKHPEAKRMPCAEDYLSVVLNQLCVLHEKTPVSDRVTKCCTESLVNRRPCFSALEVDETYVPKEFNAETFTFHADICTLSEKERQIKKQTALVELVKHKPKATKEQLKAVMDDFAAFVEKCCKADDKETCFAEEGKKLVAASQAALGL

Row | SMILES | t1/2 (Plasma) | Activity (Albumin) | CLH (Liver microsomes [1]) | CLH (Liver microsomes [2]) | half-life [3]
1 | CC(C)CC(=O)OC[C@H]1O[C@@H](n2cc(-c3ccccc3)nn2)[C@H](OC(=O)CC(C)C)[C@@H](OC(=O)CC(C)C)[C@@H]1OC(=O)CC(C)C | Stable | < 99% | < 7 µL/min | < 7 µL/min | –
2 | CCCC(=O)OC[C@H]1O[C@@H](n2cc(-c3ccccc3)nn2)[C@H](OC(=O)CCC)[C@@H](OC(=O)CCC)[C@@H]1OC(=O)CCC | – | 96% | 69 µL/min | 83 µL/min | 555 min
3 | OC[C@H]1O[C@@H](n2cc(-c3ccccc3)nn2)[C@H](O)[C@@H](O)[C@@H]1O | Stable | 19% | < 7 µL/min | < 7 µL/min | –
4 | CCCCC(=O)OC[C@H]1O[C@@H](n2cc(-c3ccccc3)nn2)[C@H](OC(=O)CCCC)[C@@H](OC(=O)CCCC)[C@@H]1OC(=O)CCCC | Stable | < 99% | < 7 µL/min | < 7 µL/min | –

More lines, now with the values ahead:

Row | t1/2 (Plasma) | Activity (Albumin) | CLH (Liver microsomes [1]) | CLH (Liver microsomes [2]) | half-life [3] | SMILES
5 | – | 59% | 397 µL/min | 423 µL/min | 55 min | CC(=O)OC[C@H]1O[C@@H](n2cc(-c3ccccc3)nn2)[C@H](OC(C)=O)[C@@H](OC(C)=O)[C@@H]1OC(C)=O
6 | – | 88% | ND(Unstable) | ND(Unstable) | 26 min | CCC(=O)OC[C@H]1O[C@@H](n2cc(-c3ccccc3)nn2)[C@H](OC(=O)CC)[C@@H](OC(=O)CC)[C@@H]1OC(=O)CC
